This note sets out measurements from the array DNA melting data of Ke et al. (doi:10.1101/2024.01.08.574731).

Series [1] in a line: folding enthalpy; higher = less favourable; fluorescence melt of hairpins on a sequencing array, two-state fit. The following applies: sodium 0.088 M. In a few lines: (§1)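 On a sequenced MiSeq flow cell, library hairpins with annealed Cy3 and quencher oligos were imaged for Cy3 fluorescence in 2.5 °C steps up to 60 °C, in 50 mM Na-HEPES pH 8.0, 25 mM NaCl. Normalisation used pre-quench Cy3 and control constructs. Bootstrapped two-state fits gave melting temperature and folding enthalpy, combined by inverse variance across four replicates and with fitted temperatures raised by 9.35 °C to match UV melts.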

Series [2] can be described thus: melting temperature; fluorescence melt of hairpins on a sequencing array, two-state fit, raised by 9.35 °C to match UV melts. To be noted: sodium 0.088 M. In a few lines:
as §1

As for GAATTGGGAAACTGATTC ((((..(....)..)))), the folding enthalpy in series [1] is -13.2 kcal/mol. Besides, the Tm in series [2] came to 25.6 °C.

As to GATCGTTACCACGATC ((((((....)))))), the folding enthalpy in series [1] was -45.6 kcal/mol. The Tm in series [2] stood at 54.3 °C.

As to GCTCGGGGAAACTCGGGC ((.((.(....).)).)), in series [1], the folding enthalpy was -26 kcal/mol. Moreover, the Tm in series [2] was 46.6 °C.

GCTCGGTCGAAAGACAGC (((..(((....)))))): in series [1], the folding enthalpy is -12.3 kcal/mol. In series [2], the Tm worked out at 41.2 °C.

Regarding GTCTGCGGAAACGTGGAC (((..((....))..))), in series [1], the folding enthalpy was -32.4 kcal/mol. The Tm in series [2] amounted to 47.5 °C.

Turning to GCAGTGGGAAACCACCGC ((.((((....)))).)), in series [1], the folding enthalpy was -23.4 kcal/mol. For the same sequence, the Tm in series [2] worked out at 48.8 °C.

In the case of GGATATGGAAACACATCC ((((.((....)).)))), the folding enthalpy in series [1] is -26.3 kcal/mol. For the same sequence, the Tm in series [2] was 31.5 °C.

Regarding GTCAAAGGAAACTTCGAC (((.(((....))).))), the folding enthalpy in series [1] is -19.4 kcal/mol. Further, the Tm in series [2] amounted to 31.1 °C.

GATCATATCGATGATC ((((((....)))))): in series [1], the folding enthalpy was -34.3 kcal/mol. Further, the Tm in series [2] is 47.4 °C.

As to CGTTCGGAAACGACCACG ((((((....)))..))), in series [1], the folding enthalpy was -8.89 kcal/mol. Besides, the Tm in series [2] turned out to be 27.3 °C.

As to GCATGGCGAAAGCAAAGC ((.(.((....)).).)), in series [1], the folding enthalpy is -10.9 kcal/mol. In addition, the Tm in series [2] amounted to 31.8 °C.

Turning to GGTCACCGAAAGGTCACC (((.(((....))).))), in series [1], the folding enthalpy is -25.6 kcal/mol. The Tm in series [2] stood at 43.9 °C.

Consider GGTATGGAAACATACC ((((((....)))))), for which, in series [1], the folding enthalpy is -41.9 kcal/mol. Moreover, the Tm in series [2] was determined as 53.4 °C.

With GACAGCCGAAAGGCCGTC (((.(((....))).))), in series [1], the folding enthalpy was -18.7 kcal/mol. For the same sequence, the Tm in series [2] worked out at 55 °C.

GGGCTCGAAAGAGAACCC ((((((....)))..))): the folding enthalpy in series [1] is -19.5 kcal/mol. The Tm in series [2] was determined as 45.2 °C.

For GCCTTAACGAAAGTTGGC (((..(((....)))))), the folding enthalpy in series [1] was -26.5 kcal/mol. In addition, in series [2], the Tm was determined as 43.7 °C.

Consider GTCGACGGAAACACCGAC ((((..(....)..)))), for which the folding enthalpy in series [1] was -24.8 kcal/mol. Besides, in series [2], the Tm is 31.6 °C.

For GGTGACGAAAGTCGAACC ((((((....)))..))), the folding enthalpy in series [1] was -17.6 kcal/mol. Also, the Tm in series [2] is 41.9 °C.

Consider GCGACTGTCGC ((((...)))), for which, in series [1], the folding enthalpy was -33 kcal/mol. The Tm in series [2] was found to be 48 °C.

GATCAGGCCTCTGATC ((((((....)))))): the folding enthalpy in series [1] is -49.2 kcal/mol. Besides, the Tm in series [2] amounted to 52.1 °C.

As to CGCGCGGAAACGCCGGCG ((((((....)))..))), in series [1], the folding enthalpy was -22.2 kcal/mol. Moreover, the Tm in series [2] is 54.3 °C.

Turning to GCTTCGCGAAAGCGTTGC ((..(((....)))..)), the folding enthalpy in series [1] is -20.3 kcal/mol. Further, the Tm in series [2] came to 47.2 °C.

GGGCCTCGAAAGAGCCCC (((.(((....))).))): the folding enthalpy in series [1] is -15.7 kcal/mol. Also, the Tm in series [2] stood at 57.2 °C.

Consider GGTCCCTCGAAAGAGACC (((..(((....)))))), for which the folding enthalpy in series [1] was -17.1 kcal/mol. The Tm in series [2] worked out at 34.8 °C.

As to CGTTCGGAAACGAGAACG ((((((....)))..))), in series [1], the folding enthalpy was -27.9 kcal/mol. In addition, the Tm in series [2] stood at 41.2 °C.

On to CGAATCGGAAACGAGTCG (((.(((....))).))), for which, in series [1], the folding enthalpy was -40.2 kcal/mol. For the same sequence, the Tm in series [2] stood at 51.3 °C.

Consider GATCCTTACGAGGATC ((((((....)))))), for which, in series [1], the folding enthalpy is -39.9 kcal/mol. Also, the Tm in series [2] was 53.2 °C.

For GAGGGACGAAAGTCACTC (((.(((....))).))), the folding enthalpy in series [1] is -31.2 kcal/mol. Further, the Tm in series [2] is 65.6 °C.

On to GCGGGAGGAAACTCCCAC (.(((((....))))).), for which the folding enthalpy in series [1] was -13.7 kcal/mol. Besides, the Tm in series [2] was 48.7 °C.

As for GATCTCGTAGAGATC ((((((...)))))), the folding enthalpy in series [1] was -37.2 kcal/mol. Moreover, the Tm in series [2] amounted to 67.9 °C.

Regarding GGTGATGAAAATCACC ((((((....)))))), in series [1], the folding enthalpy was -32.1 kcal/mol. In addition, the Tm in series [2] is 62.5 °C.

Regarding GATCTTTCAAAAGATC ((((((....)))))), the folding enthalpy in series [1] is -32.2 kcal/mol. Also, in series [2], the Tm was determined as 42.2 °C.

Take GGTCGCGGAAACGTGACC ((((.((....)).)))): the folding enthalpy in series [1] is -51.2 kcal/mol. The Tm in series [2] was determined as 63.5 °C.

Consider CGTTCGGAAACGAAAACG ((((((....)))..))), for which the folding enthalpy in series [1] was -24.8 kcal/mol. Moreover, the Tm in series [2] was 34.9 °C.

As for GCGTAACCACGC ((((....)))), the folding enthalpy in series [1] is -23.3 kcal/mol. Moreover, the Tm in series [2] was found to be 54.8 °C.

As to CTCGTGAAAACGAG (((((....))))), the folding enthalpy in series [1] is -21.4 kcal/mol. The Tm in series [2] turned out to be 53.5 °C.

Consider GCGAACGTCGC ((((...)))), for which the folding enthalpy in series [1] is -18.8 kcal/mol. For the same sequence, the Tm in series [2] amounted to 45.8 °C.

With GTGCTTGGAAACAAGTGC (..((((....))))..), the folding enthalpy in series [1] is -21 kcal/mol. For the same sequence, the Tm in series [2] is 43 °C.

For GATCGATTAGTCGATC ((((((....)))))), the folding enthalpy in series [1] was -54.5 kcal/mol. In addition, the Tm in series [2] was determined as 53.2 °C.

For GACGCTGGAAACAGCATC ((.((((....)))).)), the folding enthalpy in series [1] is -12.7 kcal/mol. For the same sequence, the Tm in series [2] was 41.3 °C.

In the case of GGAAACCGAAAGGTATCC (((.(((....))).))), the folding enthalpy in series [1] is -22.7 kcal/mol. In addition, the Tm in series [2] was found to be 48.4 °C.

For GGATGGGAAACCATCC ((((((....)))))), the folding enthalpy in series [1] was -37.3 kcal/mol. Besides, the Tm in series [2] was found to be 59.2 °C.

Take GCGGTGCGAAAGCATGGC ((..(((....)))..)): in series [1], the folding enthalpy was -21.8 kcal/mol. The Tm in series [2] is 56.1 °C.

As for GATGCGGGAAACCGCACC (.(((((....))))).), the folding enthalpy in series [1] was -11.3 kcal/mol. The Tm in series [2] amounted to 42.9 °C.

Consider GACTGAACGAAAGTTGTC (((..(((....)))))), for which the folding enthalpy in series [1] was -19.5 kcal/mol. Besides, in series [2], the Tm was determined as 32.8 °C.

Turning to GCTCTGGGAAACTAGGGC ((.((.(....).)).)), the folding enthalpy in series [1] is -27.7 kcal/mol. For the same sequence, the Tm in series [2] turned out to be 36.5 °C.

As for GCCTGCGAAAGCATCGGC ((((((....)))..))), the folding enthalpy in series [1] was -19.1 kcal/mol. In addition, the Tm in series [2] came to 47.2 °C.

For GTTTTACGAAAGTAAAC (((.(((....)))))), the folding enthalpy in series [1] is -17.4 kcal/mol. For the same sequence, in series [2], the Tm was 38.7 °C.

For GATCCCCGGGGGATC ((((((...)))))), the folding enthalpy in series [1] is -35.3 kcal/mol. Further, the Tm in series [2] was 60.9 °C.

For the sequence GGCTAGCCGAAAGGCGCC (((..(((....)))))), the folding enthalpy in series [1] was -15.9 kcal/mol. Moreover, the Tm in series [2] was 59 °C.

For GATCTAGGTTAGATC ((((((...)))))), in series [1], the folding enthalpy is -28.5 kcal/mol. Besides, the Tm in series [2] was 39.2 °C.

As to GCCATGCGAAAGCACGGC (((.(((....))).))), the folding enthalpy in series [1] is -49.1 kcal/mol. Further, the Tm in series [2] came to 56.9 °C.

GATCTCCTCGGAGATC ((((((....)))))): the folding enthalpy in series [1] is -52.8 kcal/mol. For the same sequence, the Tm in series [2] was determined as 58 °C.

On to GTAGGCCGAAAGGCATAC (((.(((....))).))), for which the folding enthalpy in series [1] is -33.2 kcal/mol. For the same sequence, the Tm in series [2] was found to be 61.9 °C.

Take GATCGACGAATCGATC ((((((....)))))): the folding enthalpy in series [1] was -33.7 kcal/mol. In series [2], the Tm amounted to 49 °C.

For GGCTACCGAAAGGTCGCC (((.(((....))).))), the folding enthalpy in series [1] was -39.2 kcal/mol. In addition, the Tm in series [2] came out at 58.6 °C.
